According to ChEMBL document CHEMBL1153027, “Synthesis of quinolinyl and isoquinolinyl phenyl ketones as novel agonists for the cannabinoid CB2 receptor” (Bioorg Med Chem, 2009):

Key:
Cannabinoid receptor 2 [1] = biological target: T1, Cannabinoid receptor 2 (Homo sapiens, UniProt P34972); assay: Agonist activity at human CB2 receptor expressed in CHO cells at 10 uM by [35]GTPgammaS binding assay relative to HU210; assay type: functional, cell-based
In short: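 Human CB2 stably expressed in CHO cells; agonist-stimulated binding of the nonhydrolyzable GTP analogue [35S]GTPγS, run as described by Savinainen et al. Single test concentration 10 µM. Response expressed as percentage of the full CB1/CB2 agonist HU-210. Mean ± SEM of at least three experiments performed in duplicate.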

Cannabinoid receptor 2 [2] = biological target: T1, Cannabinoid receptor 2; assay: Agonist activity at human CB2 receptor expressed in CHO cells by [35]GTPgammaS binding assay; assay type: functional, cell-based
In short: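 hCB2 stably expressed in CHO cells; [35S]GTPγS binding stimulated by agonist, procedure of Savinainen et al. Full concentration–response curves were run only for compounds giving over 50% relative activity at 10 µM. EC50 and Emax were obtained by nonlinear regression fitted to a sigmoidal concentration–response equation.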

[3] = biological target: Cannabinoid receptor 1 (Rattus norvegicus) (UniProt P20272); assay: Agonist activity at rat cerebellar membrane CB1 receptor at 10 uM by [35]GTPgammaS binding assay relative to basal level; assay type: functional
Chain of Cannabinoid receptor 1 (Rattus norvegicus) (P20272 whole entry): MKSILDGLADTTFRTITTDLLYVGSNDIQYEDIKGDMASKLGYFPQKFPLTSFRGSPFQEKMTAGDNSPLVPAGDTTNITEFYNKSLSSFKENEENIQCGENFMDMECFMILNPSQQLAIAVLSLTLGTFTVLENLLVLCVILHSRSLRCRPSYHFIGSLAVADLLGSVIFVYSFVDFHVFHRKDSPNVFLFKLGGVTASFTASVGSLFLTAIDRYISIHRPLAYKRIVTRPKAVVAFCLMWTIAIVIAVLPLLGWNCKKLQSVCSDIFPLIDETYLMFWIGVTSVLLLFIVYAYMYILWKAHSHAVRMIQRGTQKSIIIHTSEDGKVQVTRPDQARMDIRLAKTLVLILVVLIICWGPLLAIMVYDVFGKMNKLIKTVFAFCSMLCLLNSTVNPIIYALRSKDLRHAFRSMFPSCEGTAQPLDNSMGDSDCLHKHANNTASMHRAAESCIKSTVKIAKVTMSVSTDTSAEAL
In short: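 Rat cerebellar membranes (CB1) used to screen for CB1 agonism and antagonism, per a previously described method. [35S]GTPγS binding with compounds at 10 µM. Results given as % basal; mean ± SEM of at least three duplicate experiments.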

T1 sequence (P34972 whole entry): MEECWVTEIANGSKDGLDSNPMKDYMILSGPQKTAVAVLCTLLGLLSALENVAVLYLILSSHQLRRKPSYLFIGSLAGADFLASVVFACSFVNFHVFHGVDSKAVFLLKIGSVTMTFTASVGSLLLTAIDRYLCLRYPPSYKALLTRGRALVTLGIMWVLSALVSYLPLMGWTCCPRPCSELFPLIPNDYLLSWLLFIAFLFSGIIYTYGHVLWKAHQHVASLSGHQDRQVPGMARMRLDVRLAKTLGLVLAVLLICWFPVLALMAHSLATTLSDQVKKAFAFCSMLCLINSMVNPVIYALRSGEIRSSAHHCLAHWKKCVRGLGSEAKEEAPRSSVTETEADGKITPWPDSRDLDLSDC

Emax (Cannabinoid receptor 2 [1]) | EC50 (Cannabinoid receptor 2 [2]) | Activity [3] | SMILES
53% | 2.51 µM | 106% | COc1ccccc1C(=O)c1ccc2ccccc2n1
62% | 6.31 µM | 101% | CN(C)c1ccc(C(=O)c2ccc3ccccc3n2)cc1
– | – | 108% | COc1ccc(C(=O)c2ccc3ccccc3n2)cc1
87% | 2 µM | 102% | O=C(c1ccc2ccccc2n1)c1ccccc1C(F)(F)F
57% | 3.16 µM | 95% | O=C(c1ccc(C(F)(F)F)cc1)c1nccc2ccccc12
– | – | 99% | O=C(c1ccc(F)cc1)c1ccc2ccccc2n1
– | – | 108% | CCCOc1ccc(C(=O)c2ccc3ccccc3n2)cc1
– | – | 101% | O=C(c1ccc(Cl)cc1)c1nccc2ccccc12
– | – | 108% | O=C(c1cc(C(F)(F)F)cc(C(F)(F)F)c1)c1ccc2ccccc2n1
63% | 3.98 µM | 101% | O=C(c1ccc(Cl)cc1)c1ccc2ccccc2n1
95% | 0.631 µM | 116% | CN(C)c1ccccc1C(=O)c1nccc2ccccc12
– | – | 111% | O=C(c1ccc(Cl)c(Cl)c1)c1nccc2ccccc12
– | – | 85% | COc1ccc(C(=O)c2nccc3ccccc23)cc1
– | – | 101% | O=C(c1cc(C(F)(F)F)cc(C(F)(F)F)c1)c1nccc2ccccc12
– | – | 104% | O=C(c1ccc(F)cc1)c1nccc2ccccc12
– | – | 106% | O=C(c1cccc(C(F)(F)F)c1)c1nccc2ccccc12
– | – | 102% | CC(C)Oc1ccc(C(=O)c2ccc3ccccc3n2)cc1
– | – | 105% | O=C(c1ccc(C(F)(F)F)cc1)c1ccc2ccccc2n1
– | – | 106% | O=C(c1cccc(F)c1)c1ccc2ccccc2n1
72% | 0.501 µM | 112% | O=C(c1ccccc1C(F)(F)F)c1nccc2ccccc12
68% | 2.51 µM | 99% | CN(C)c1ccc(C(=O)c2nccc3ccccc23)cc1
– | – | 102% | O=C(c1ccccc1)c1nccc2ccccc12
91% | 0.794 µM | 101% | CN(C)c1ccccc1C(=O)c1ccc2ccccc2n1
52% | 7.94 µM | 103% | O=C(c1ccccc1)c1ccc2ccccc2n1
– | – | 112% | COc1cccc(C(=O)c2nccc3ccccc23)c1
54% | 2 µM | 102% | COc1cccc(C(=O)c2ccc3ccccc3n2)c1
– | – | 99% | O=C(c1cccc(F)c1)c1nccc2ccccc12
– | – | 100% | CCOc1ccc(C(=O)c2ccc3ccccc3n2)cc1
– | – | 100% | O=C(c1ccc(Cl)c(Cl)c1)c1ccc2ccccc2n1
42% | 5.01 µM | 102% | O=C(c1cccc(C(F)(F)F)c1)c1ccc2ccccc2n1
